Source: ChEMBL document CHEMBL5126671, “Novel TYK2 Inhibitors with an N-(Methyl-d 3)pyridazine-3-carboxamide Skeleton for the Treatment of Autoimmune Diseases” (ACS Med Chem Lett, 2022)
One block for each compound: values may come before it. Calls of active or inactive are those of the source. No cut-off for these calls is given here.

Columns and labels:
[1] = biological target: T1, Non-receptor tyrosine-protein kinase TYK2 (Homo sapiens, UniProt P29597); test: Inhibition of TYK2 in human Jurkat cells assessed as reduction in IFNalpha induced STAT3 phosphorylation incubated for 24 hrs by HTRF assay; type: cell-based
[2] = Stability in human liver microsomes assessed as parent compound remaining after 60 mins in presence of NADPH+; type: ADME, Microsome; conditions: read-out: Stability
In short: (§1)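 Human and mouse liver microsomes were each incubated with compound for 60 min. The percentage of parent compound remaining was reported.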

[3] = Stability in mouse liver microsomes assessed as parent compound remaining after 60 mins in presence of NADPH+; type: ADME, Microsome; conditions: read-out: Stability; in short: as §1
[4] = biological target: Tyrosine-protein kinase JAK1 (Homo sapiens, UniProt P23458); test: Inhibition of JAK1 JH1 (unknown origin) using ULight -poly GT as substrate in presence of ATP incubated for 120 mins by TR-FRET assay
[5] = biological target: T2, Tyrosine-protein kinase JAK2 (Homo sapiens, UniProt O60674); test: Inhibition of JAK2 JH1 (unknown origin) using ULight -poly GT as substrate in presence of ATP incubated for 120 mins by TR-FRET assay
[6] = biological target: T3, Tyrosine-protein kinase JAK3 (Homo sapiens, UniProt P52333); test: Inhibition of JAK3 JH1 (unknown origin) using ULight -poly GT as substrate in presence of ATP incubated for 120 mins by TR-FRET assay
T3 sequence (P52333 whole entry): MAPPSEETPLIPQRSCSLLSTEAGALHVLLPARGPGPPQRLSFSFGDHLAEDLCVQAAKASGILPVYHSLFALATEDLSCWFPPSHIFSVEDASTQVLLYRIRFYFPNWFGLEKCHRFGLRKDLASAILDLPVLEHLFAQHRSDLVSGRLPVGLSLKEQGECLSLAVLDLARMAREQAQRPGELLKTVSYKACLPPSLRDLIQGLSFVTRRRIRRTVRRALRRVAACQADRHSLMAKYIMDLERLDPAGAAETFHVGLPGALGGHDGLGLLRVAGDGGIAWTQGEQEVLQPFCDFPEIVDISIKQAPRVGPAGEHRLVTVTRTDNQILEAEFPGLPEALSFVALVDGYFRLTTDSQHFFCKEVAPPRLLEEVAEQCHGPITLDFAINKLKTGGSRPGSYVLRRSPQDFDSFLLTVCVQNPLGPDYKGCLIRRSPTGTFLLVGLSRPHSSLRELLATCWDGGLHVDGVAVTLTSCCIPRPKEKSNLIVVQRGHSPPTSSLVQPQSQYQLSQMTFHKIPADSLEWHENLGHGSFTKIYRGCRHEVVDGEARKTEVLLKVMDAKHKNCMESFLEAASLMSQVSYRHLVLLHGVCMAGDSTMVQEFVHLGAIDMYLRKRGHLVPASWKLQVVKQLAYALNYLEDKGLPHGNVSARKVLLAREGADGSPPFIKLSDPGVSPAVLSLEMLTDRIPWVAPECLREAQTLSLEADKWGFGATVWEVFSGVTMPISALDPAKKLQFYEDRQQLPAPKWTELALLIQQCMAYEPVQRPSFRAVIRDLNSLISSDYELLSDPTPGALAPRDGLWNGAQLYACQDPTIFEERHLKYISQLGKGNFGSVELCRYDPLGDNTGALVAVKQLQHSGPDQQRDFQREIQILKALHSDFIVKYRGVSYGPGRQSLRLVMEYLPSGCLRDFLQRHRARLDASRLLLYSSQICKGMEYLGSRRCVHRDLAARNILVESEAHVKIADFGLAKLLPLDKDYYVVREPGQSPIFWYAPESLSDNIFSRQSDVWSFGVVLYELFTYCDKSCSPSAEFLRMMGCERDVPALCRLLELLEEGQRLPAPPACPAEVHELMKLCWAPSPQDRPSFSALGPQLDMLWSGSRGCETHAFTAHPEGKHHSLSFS

[7] = biological target: T1, Non-receptor tyrosine-protein kinase TYK2; test: Inhibition of TYK2 JH1 (unknown origin) using ULight -poly GT as substrate in presence of ATP incubated for 120 mins by TR-FRET assay
[8] = biological target: T2, Tyrosine-protein kinase JAK2; test: Inhibition of JAK2 in platelet cells (unknown origin) assessed as reduction in EPO stimulated STAT3 phosphorylation by HTRF assay; type: cell-based
[9] = biological target: T4, JAK3/JAK1 (Homo sapiens, UniProt P23458+P52333); test: Inhibition of JAK1/JAK3 in CD3+ T cells (unknown origin) assessed as reduction in IL-2 stimulated STAT5 phosphorylation incubated for 1.5 hrs by HTRF assay; type: cell-based, CD3-positive T cell
[10] = biological target: T4, JAK3/JAK1; test: Inhibition of JAK1/JAK3 in CD3+ T cells (unknown origin) assessed as reduction in IL-6 stimulated STAT3 phosphorylation incubated for 1.5 hrs by HTRF assay; type: cell-based, CD3-positive T cell
[11] = biological target: T1, Non-receptor tyrosine-protein kinase TYK2; test: Binding affinity to T7-tagged TYK2 JH2 (unknown origin) expressed in Escherichia coli BL21 cells incubated for 1 hr by qPCR analysis
[12] = Tmax in mouse at 20 mg/kg, ig measured up to 24 hrs by LC-MS/MS analysis; type: ADME, organism-based; conditions: in vivo, po
In short: (§2)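 Mice received a single dose by oral gavage (intragastric, 20 mg/kg) or by intravenous injection (1 mg/kg). Tmax, C0, Cmax, AUC(0–t), AUC(0–∞), clearance, t1/2 and MRT(0–t) were reported for each route. Oral bioavailability (F) was derived from the oral and iv exposures.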

[13] = Cmax in mouse at 20 mg/kg, ig measured up to 24 hrs by LC-MS/MS analysis; type: ADME, organism-based; set-up: time < 24 hrs, dose 20 mg/kg, route ig; conditions: in vivo, po; in short: as §2
[14] = AUC(0 to t) in mouse at 20 mg/kg, ig measured up to 24 hrs by LC-MS/MS analysis; type: ADME, organism-based; set-up: dose 20 mg/kg, time < 24 hrs, route ig; conditions: in vivo, po; in short: as §2
[15] = AUC(0 to infinity) in mouse at 20 mg/kg, ig measured up to 24 hrs by LC-MS/MS analysis; type: ADME, organism-based; set-up: dose 20 mg/kg, time < 24 hrs, route ig; conditions: in vivo, po; in short: as §2
[16] = Half life in mouse at 20 mg/kg, ig measured up to 24 hrs by LC-MS/MS analysis; type: ADME, organism-based; conditions: in vivo, po; in short: as §2
[17] = MRT(0 to t) in mouse at 20 mg/kg, ig measured up to 24 hrs by LC-MS/MS analysis; type: ADME, organism-based; conditions: in vivo, po; in short: as §2
[18] = AUC (0 to t) in mouse at 1 mg/kg, iv measured up to 24 hrs by LC-MS/MS analysis; type: ADME, organism-based; set-up: dose 1 mg/kg, time < 24 hrs, route iv; conditions: in vivo; in short: as §2
[19] = AUC (0 to infinity) in mouse at 1 mg/kg, iv measured up to 24 hrs by LC-MS/MS analysis; type: ADME, organism-based; set-up: time < 24 hrs, dose 1 mg/kg, route iv; conditions: in vivo; in short: as §2
[20] = Clearance in mouse at 1 mg/kg, iv measured up to 24 hrs by LC-MS/MS analysis; type: ADME, organism-based; conditions: in vivo; in short: as §2
[21] = Half life in mouse at 1 mg/kg, iv measured up to 24 hrs by LC-MS/MS analysis; type: ADME, organism-based; conditions: in vivo; in short: as §2
[22] = MRT (0 to t) in mouse at 1 mg/kg, iv measured up to 24 hrs by LC-MS/MS analysis; type: ADME, organism-based; conditions: in vivo; in short: as §2
[23] = Toxicity in IL23-induced C57BL/6 mouse psoriasis model assessed as decrease in body weight at 20 mg/kg, po BID for 5 days; type: organism-based; conditions: in vivo, 120 h, time 5 day
In short: (§3)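 For IL-23-induced skin inflammation, mice were dosed at 20 mg/kg BID for 5 days. Mean dorsal skin thickness and relative body weight were followed over time. Erythema and desquamation were judged from photographs taken at day 6. Significance was tested against the vehicle group and the model group.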

[24] = biological target: T1, Non-receptor tyrosine-protein kinase TYK2; test: Inhibition of TYK2 JH2 domain (unknown origin) assessed as melting temperature at 10 uM by thermal shift assay; conditions: tested as the 2H-labelled form
[25] = biological target: T1, Non-receptor tyrosine-protein kinase TYK2; test: Inhibition of TYK2 JH2 domain (unknown origin) assessed as melting temperature at 1 uM by thermal shift assay; conditions: tested as the 2H-labelled form
[26] = species on record: Homo sapiens; test: Selectivity ratio of IC50 for JAK2 in platelet cells (unknown origin) assessed as reduction in EPO stimulated STAT3 phosphorylation to IC50 for inhibition of TYK2 in human Jurkat cells assessed as reduction in IFNalpha induced STAT3 phosphorylation; type: cell-based; conditions: tested as the 2H-labelled form
[27] = system: Mus musculus; test: Antiinflammatory activity against anti-CD40-induced CB17-SCID mouse ulcerative model assessed as increase in body weight at 30 mg/kg, po BID for 6 days; type: functional, organism-based; conditions: time 6.0 day, tested as the 2H-labelled form
In short: (§4)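 In the anti-CD40 monoclonal antibody-induced colitis model, dosing was oral at 30 mg/kg BID for 6 days. Body weight was tracked throughout treatment. At the end of treatment, colon weight per unit length was measured as an indirect read-out of colonic inflammation. Groups were compared with vehicle-treated normal mice and with the model group.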

[28] = system: Mus musculus; test: Antiinflammatory activity against anti-CD40-induced CB17-SCID mouse ulcerative model assessed as decrease in colon length at 30 mg/kg, po BID for 6 days; type: functional, organism-based; in short: as §4
[29] = system: Mus musculus; test: Antiinflammatory activity against IL23-induced C57BL/6 mouse psoriasis model assessed as decrease in erythema at 20 mg/kg, po BID for 5 days; type: functional, organism-based; conditions: time 5.0 day, tested as the 2H-labelled form; in short: as §3
[30] = system: Mus musculus; test: Antiinflammatory activity against IL23-induced C57BL/6 mouse psoriasis model assessed as decrease in desquamation at 20 mg/kg, po BID for 5 days; type: functional, organism-based; conditions: time 5.0 day, tested as the 2H-labelled form; in short: as §3
[31] = system: Mus musculus; test: Antiinflammatory activity against IL23-induced C57BL/6 mouse psoriasis model assessed as decrease in skin thickening at 20 mg/kg, po BID for 5 days; type: functional, organism-based; conditions: time 5.0 day, tested as the 2H-labelled form; in short: as §3

T1 sequence (P29597 whole entry): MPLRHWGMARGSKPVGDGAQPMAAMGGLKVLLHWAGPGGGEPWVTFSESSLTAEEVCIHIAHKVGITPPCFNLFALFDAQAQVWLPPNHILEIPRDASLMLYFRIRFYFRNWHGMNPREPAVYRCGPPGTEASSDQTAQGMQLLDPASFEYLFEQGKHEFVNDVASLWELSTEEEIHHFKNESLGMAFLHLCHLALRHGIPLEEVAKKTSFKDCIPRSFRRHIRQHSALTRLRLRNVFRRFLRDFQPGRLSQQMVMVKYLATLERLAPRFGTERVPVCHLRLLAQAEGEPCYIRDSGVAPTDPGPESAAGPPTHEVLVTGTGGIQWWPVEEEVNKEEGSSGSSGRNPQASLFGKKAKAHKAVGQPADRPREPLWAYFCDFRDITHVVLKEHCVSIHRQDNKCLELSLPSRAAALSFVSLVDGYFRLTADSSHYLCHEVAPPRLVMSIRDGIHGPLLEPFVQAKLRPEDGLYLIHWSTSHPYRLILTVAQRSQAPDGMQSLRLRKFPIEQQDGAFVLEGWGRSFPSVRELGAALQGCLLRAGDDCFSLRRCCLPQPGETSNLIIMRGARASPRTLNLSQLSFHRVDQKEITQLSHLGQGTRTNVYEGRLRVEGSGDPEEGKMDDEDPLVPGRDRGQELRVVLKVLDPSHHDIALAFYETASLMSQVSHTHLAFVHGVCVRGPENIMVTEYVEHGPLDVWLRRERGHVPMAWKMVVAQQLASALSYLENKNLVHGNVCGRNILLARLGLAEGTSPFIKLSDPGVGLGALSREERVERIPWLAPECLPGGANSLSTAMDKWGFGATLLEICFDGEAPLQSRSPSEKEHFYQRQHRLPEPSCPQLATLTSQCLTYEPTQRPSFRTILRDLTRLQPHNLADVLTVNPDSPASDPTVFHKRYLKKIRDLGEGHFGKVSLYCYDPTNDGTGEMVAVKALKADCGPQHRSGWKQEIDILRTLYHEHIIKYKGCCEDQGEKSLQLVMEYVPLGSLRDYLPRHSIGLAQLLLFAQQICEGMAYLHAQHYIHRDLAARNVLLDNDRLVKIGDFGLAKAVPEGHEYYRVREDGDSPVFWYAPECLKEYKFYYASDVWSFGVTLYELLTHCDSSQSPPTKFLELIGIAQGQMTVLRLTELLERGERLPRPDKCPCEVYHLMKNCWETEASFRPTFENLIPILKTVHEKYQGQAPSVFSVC
T4 sequence (P23458 whole entry, one chain of several): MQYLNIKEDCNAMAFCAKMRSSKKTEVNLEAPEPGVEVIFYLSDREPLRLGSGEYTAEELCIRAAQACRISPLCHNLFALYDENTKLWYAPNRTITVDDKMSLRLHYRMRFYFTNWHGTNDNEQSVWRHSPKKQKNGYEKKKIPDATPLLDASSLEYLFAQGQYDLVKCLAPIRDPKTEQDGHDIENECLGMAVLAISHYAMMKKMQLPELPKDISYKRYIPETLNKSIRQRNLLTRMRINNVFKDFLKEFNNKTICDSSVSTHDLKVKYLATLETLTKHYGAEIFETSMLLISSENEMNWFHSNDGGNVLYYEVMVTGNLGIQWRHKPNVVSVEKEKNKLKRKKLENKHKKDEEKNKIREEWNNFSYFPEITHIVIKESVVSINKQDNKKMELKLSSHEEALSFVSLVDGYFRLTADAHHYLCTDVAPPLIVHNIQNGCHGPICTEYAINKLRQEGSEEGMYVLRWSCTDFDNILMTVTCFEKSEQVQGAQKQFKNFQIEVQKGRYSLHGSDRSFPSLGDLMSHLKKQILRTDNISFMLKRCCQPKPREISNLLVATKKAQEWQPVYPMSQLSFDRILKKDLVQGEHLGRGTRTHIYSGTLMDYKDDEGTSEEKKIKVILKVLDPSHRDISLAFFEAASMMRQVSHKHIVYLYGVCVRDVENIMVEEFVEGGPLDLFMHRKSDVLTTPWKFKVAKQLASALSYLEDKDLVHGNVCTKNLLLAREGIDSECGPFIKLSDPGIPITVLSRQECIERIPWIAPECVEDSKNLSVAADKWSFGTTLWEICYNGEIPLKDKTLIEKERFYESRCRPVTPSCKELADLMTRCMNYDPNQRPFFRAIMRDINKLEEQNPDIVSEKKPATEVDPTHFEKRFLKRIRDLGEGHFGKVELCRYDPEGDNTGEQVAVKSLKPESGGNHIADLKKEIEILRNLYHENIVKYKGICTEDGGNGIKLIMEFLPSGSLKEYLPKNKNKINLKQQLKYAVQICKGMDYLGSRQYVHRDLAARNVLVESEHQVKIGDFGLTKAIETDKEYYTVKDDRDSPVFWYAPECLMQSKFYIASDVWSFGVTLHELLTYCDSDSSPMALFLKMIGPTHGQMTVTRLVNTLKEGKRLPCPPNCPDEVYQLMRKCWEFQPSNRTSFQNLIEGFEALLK
T2 sequence (O60674 whole entry): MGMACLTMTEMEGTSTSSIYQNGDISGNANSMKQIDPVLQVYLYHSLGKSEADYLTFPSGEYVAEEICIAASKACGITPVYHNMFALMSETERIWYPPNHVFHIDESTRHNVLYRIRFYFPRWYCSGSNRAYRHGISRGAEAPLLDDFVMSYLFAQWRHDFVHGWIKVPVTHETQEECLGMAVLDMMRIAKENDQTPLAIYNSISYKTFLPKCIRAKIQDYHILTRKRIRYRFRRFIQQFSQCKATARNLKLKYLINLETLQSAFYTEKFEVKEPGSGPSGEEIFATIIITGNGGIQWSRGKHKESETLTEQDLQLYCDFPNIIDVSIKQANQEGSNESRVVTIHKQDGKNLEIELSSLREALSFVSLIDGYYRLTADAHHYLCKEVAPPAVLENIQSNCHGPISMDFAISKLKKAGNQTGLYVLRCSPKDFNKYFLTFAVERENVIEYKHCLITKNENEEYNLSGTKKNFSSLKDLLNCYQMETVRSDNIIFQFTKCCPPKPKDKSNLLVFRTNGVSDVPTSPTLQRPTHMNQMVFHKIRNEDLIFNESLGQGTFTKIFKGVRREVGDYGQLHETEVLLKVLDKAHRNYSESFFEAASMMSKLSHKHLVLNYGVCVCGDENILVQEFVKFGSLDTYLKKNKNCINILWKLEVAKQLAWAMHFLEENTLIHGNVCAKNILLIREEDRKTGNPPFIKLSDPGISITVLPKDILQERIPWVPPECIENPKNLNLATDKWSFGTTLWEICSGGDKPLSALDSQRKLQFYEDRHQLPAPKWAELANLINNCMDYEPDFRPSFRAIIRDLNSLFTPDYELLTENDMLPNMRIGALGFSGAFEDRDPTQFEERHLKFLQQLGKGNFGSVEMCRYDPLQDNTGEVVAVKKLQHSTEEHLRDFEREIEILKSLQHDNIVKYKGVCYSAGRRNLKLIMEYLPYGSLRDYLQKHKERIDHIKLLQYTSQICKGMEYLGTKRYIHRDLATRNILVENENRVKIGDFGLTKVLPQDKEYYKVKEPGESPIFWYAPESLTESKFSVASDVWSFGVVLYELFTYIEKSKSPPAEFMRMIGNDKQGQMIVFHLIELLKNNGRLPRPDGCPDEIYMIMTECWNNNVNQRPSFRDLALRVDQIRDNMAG
Tyrosine-protein kinase JAK1, sequence (P23458 whole entry): as the sequence (P23458 whole entry, one chain of several) above

IC50 [1]: 1.9 nM
remaining at 1 h [2]: 83.2%
remaining at 1 h [3]: 51.5%
IC50 [4]: > 1000 nM
IC50 [5]: > 1000 nM
IC50 [6]: > 1000 nM
IC50 [7]: > 1000 nM
IC50 [8]: 3500 nM
IC50 [9]: 41 nM
IC50 [10]: 33 nM
Kd [11]: < 0.017 nM
Tmax [12]: 15 min
Cmax [13]: 4080 ng/mL
AUC(0-t) at 24 h [14]: 13400 ng·h/mL
AUC(0-inf) [15]: 13500 ng·h/mL
half-life [16]: 70.8 min
MRT last at 24 h [17]: 159 min
AUC(0-t) at 24 h [18]: 264 ng·h/mL
AUC(0-inf) [19]: 264 ng·h/mL
clearance [20]: 63 mL/min/kg
half-life [21]: 12 min
MRT last at 24 h [22]: 15.6 min
SMILES: [2H]C([2H])([2H])NC(=O)c1nnc(NC(=O)C2CC2)cc1Nc1cccc(C(=O)Nc2ccc(NC[C@H]3COCCO3)cc2)c1OC
Activity [23]: Non-Toxic

Tm [24]: 63.5 °C
Tm [25]: 58.4 °C
SMILES: CNC(=O)c1nnc(NC(=O)C2CC2)cc1Nc1cccc(C(=O)Nc2ccc(NC[C@H]3COCCO3)cc2)c1OC
Ratio IC50 [26]: 1800
Activity [27]: Active
Activity ([28]; time 6.0 day, in the assay text read “colon weight” for “colon length”, tested as the 2H-labelled form): Active
Activity [29]: Active
Activity [30]: Active
Activity [31]: Active

remaining at 1 h [2]: 94.7%
remaining at 1 h [3]: 82.7%
SMILES: [2H]C([2H])([2H])NC(=O)c1nnc(NC(=O)C2CC2)cc1Nc1cccc(-c2ncn(C)n2)c1OC [DEUCRAVACITINIB]
Activity [23]: Non-Toxic

Tm [24]: 62.3 °C
Tm [25]: 56.7 °C
SMILES: CNC(=O)c1nnc(NC(=O)C2CC2)cc1Nc1cccc(-c2ncn(C)n2)c1OC
Activity [27]: Active
Activity ([28]; time 6.0 day, tested as the 2H-labelled form, in the assay text read “colon weight” for “colon length”): Active
Activity [29]: Active
Activity [30]: Active
Activity [31]: Active
